In ChEMBL document CHEMBL1143376, “Synthesis and biological evaluation of extraordinarily potent C-10 carba artemisinin dimers against P. falciparum malaria parasites and HL-60 cancer cells” (Bioorg Med Chem, 2009):

Tests used:
HL-60 = experiment: Anticancer activity against human HL60 cells by MTT assay; assay type: functional, cell-based
In short: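 HL-60 cells grown in RPMI-1640 with 10% v/v FBS and 1% v/v L-glutamine, 37 °C, 5% CO2, kept below 1 × 10⁶ cells/mL, passages 5–15. Seeded at 2.5 × 10⁴/well in triplicate and exposed for 72 h to […]. DMSO final below 0.5% v/v. Read by MTT (4 h) then SDS/DMF lysis (4 h), A570/590, as % of vehicle. IC50 taken from inhibition curves; experiments repeated at least three times.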

Plasmodium falciparum [1] = experiment: Antimalarial activity against chloroquine-sensitive Plasmodium falciparum 3D7 by [3H]hypoxanthine uptake; assay type: functional, organism-based
[2] = Therapeutic index, ratio of IC50 for human HL60 cells to IC50 for Plasmodium falciparum; assay type: cell-based, HL-60; details: read-out: TI
Plasmodium falciparum [3] = experiment: Antimalarial activity against chloroquine-resistant Plasmodium falciparum K1 by [3H]hypoxanthine uptake; assay type: functional, organism-based
PBMC = experiment: Toxicity in PBMC at 250 uM; assay type: cell-based

Row | SMILES | IC50 (HL-60) [nM] | IC50 (Plasmodium falciparum [1]) [nM] | selectivity ratio [2] | IC50 (Plasmodium falciparum [3]) [nM] | Activity (PBMC)
1 | C[C@H]1[C@@H](CCNC(=O)NCC[C@H]2O[C@@H]3O[C@@]4(C)CC[C@H]5[C@H](C)CC[C@@H]([C@H]2C)[C@@]35OO4)O[C@@H]2O[C@@]3(C)CC[C@H]4[C@H](C)CC[C@@H]1[C@@]24OO3 | > 100000 | > 60 | – | – | –
2 | COc1cccc2c1C(=O)c1c(O)c3c(c(O)c1C2=O)C[C@@](O)(C(=O)CO)C[C@@H]3O[C@H]1C[C@H](N)[C@H](O)[C@H](C)O1 [DOXORUBICIN] | 18 | – | – | – | –
3 | COP(=O)(OCC[C@H]1O[C@@H]2OC3(C)CC[C@H]4[C@H](C)CC[C@@H]([C@H]1C)[C@@]24OO3)OCC[C@H]1O[C@@H]2OC3(C)CC[C@H]4[C@H](C)CC[C@@H]([C@H]1C)[C@@]24OO3 (single isomer, unassigned) | 70 | – | > 500 | 0.2 | Non-toxic
4 | C[C@H]1[C@@H](CCOP(=O)(OCC[C@H]2O[C@@H]3OC4(C)CC[C@H]5[C@H](C)CC[C@@H]([C@H]2C)[C@@]35OO4)Oc2ccccc2)O[C@@H]2OC3(C)CC[C@H]4[C@H](C)CC[C@@H]1[C@@]24OO3 (single isomer, unassigned) | 270 | – | > 500 | 0.5 | Non-toxic
5 | C[C@H]1[C@@H](CCN2CCC(C3CCN(CC[C@H]4O[C@@H]5O[C@@]6(C)CC[C@H]7[C@H](C)CC[C@@H]([C@H]4C)[C@@]57OO6)CC3)CC2)O[C@@H]2O[C@@]3(C)CC[C@H]4[C@H](C)CC[C@@H]1[C@@]24OO3 | 400 | 0.46 | – | – | –
6 | C[C@H]1[C@@H](CCCOP(=O)(OCCC[C@H]2O[C@@H]3O[C@@]4(C)CC[C@H]5[C@H](C)CC[C@@H]([C@H]2C)[C@@]35OO4)Oc2ccccc2)O[C@@H]2O[C@@]3(C)CC[C@H]4[C@H](C)CC[C@@H]1[C@@]24OO3 | 250 | 0.21 | – | – | –
7 | C[C@@H]1CC[C@H]2[C@@H](C)C(=O)O[C@@H]3O[C@@]4(C)CC[C@@H]1[C@]32OO4 [ARTEMISININ] | – | 12.3 | – | – | –
8 | C[C@H]1[C@@H](CCOC(=O)OCC[C@H]2O[C@@H]3O[C@@]4(C)CC[C@H]5[C@H](C)CC[C@@H]([C@H]2C)[C@@]35OO4)O[C@@H]2O[C@@]3(C)CC[C@H]4[C@H](C)CC[C@@H]1[C@@]24OO3 | > 100000 | 4.6 | – | – | –
9 | C[C@H]1[C@@H](O)O[C@@H]2O[C@@]3(C)CC[C@H]4[C@H](C)CC[C@@H]1[C@@]24OO3 [ARTENIMOL] | 2410 | – | – | – | –
10 | C[C@@H]1[C@@H](COP(=O)(OC[C@H]2O[C@@H]3O[C@@]4(C)CC[C@H]5[C@H](C)CC[C@@H]([C@@H]2C)[C@@]35OO4)Oc2ccccc2)O[C@@H]2O[C@@]3(C)CC[C@H]4[C@H](C)CC[C@@H]1[C@@]24OO3 | 1040 | 6 | – | – | –
11 | COP(=O)(OCCC[C@H]1O[C@@H]2O[C@@]3(C)CC[C@H]4[C@H](C)CC[C@@H]([C@H]1C)[C@@]24OO3)OCCC[C@H]1O[C@@H]2O[C@@]3(C)CC[C@H]4[C@H](C)CC[C@@H]([C@H]1C)[C@@]24OO3 | 50 | 4.8 | – | – | –
12 | C[C@H]1[C@@H](CCNC(=O)C[C@H]2O[C@@H]3O[C@@]4(C)CC[C@H]5[C@H](C)CC[C@@H]([C@H]2C)[C@@]35OO4)O[C@@H]2O[C@@]3(C)CC[C@H]4[C@H](C)CC[C@@H]1[C@@]24OO3 | 100 | 0.03 | – | – | –
13 | COP(=O)(OC[C@H]1O[C@@H]2O[C@@]3(C)CC[C@H]4[C@H](C)CC[C@@H]([C@@H]1C)[C@@]24OO3)OC[C@H]1O[C@@H]2O[C@@]3(C)CC[C@H]4[C@H](C)CC[C@@H]([C@@H]1C)[C@@]24OO3 | 770 | 4.8 | – | – | –
14 | CO[C@H]1O[C@@H]2O[C@@]3(C)CC[C@H]4[C@H](C)CC[C@@H]([C@H]1C)[C@@]24OO3 [ARTEMETHER] | – | 2.11 | – | 3.53 | –
